MrgX1 ag = agonists of human MrgX1 receptor; B-score at 10 µM; MrgX1-HEK293 cells, Fluo-4 calcium fluorescence, agonist mode; stronger effect = higher value; hit rate 0.44% among 310,000; AID 588627; Q96LB2;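 active = calcium response B-score plate-corrected fluorescence ratio at least 3 library SD, with starting fluorescence B-score inside 5 SD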
Target sequence (Q96LB2 whole entry, looked up): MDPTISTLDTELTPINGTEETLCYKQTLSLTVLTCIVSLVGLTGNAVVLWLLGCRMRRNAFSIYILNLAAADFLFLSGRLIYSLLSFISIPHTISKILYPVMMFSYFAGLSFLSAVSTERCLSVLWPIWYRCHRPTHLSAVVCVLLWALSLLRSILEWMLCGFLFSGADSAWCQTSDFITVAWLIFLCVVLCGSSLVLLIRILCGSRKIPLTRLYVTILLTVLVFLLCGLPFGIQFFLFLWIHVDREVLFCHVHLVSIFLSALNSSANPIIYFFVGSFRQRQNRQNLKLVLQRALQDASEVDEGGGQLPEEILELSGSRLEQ
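Material: HEK293 cells stably expressing human MrgX1 receptor | Quantity: 15,000 cells per well | Times: Cells plated overnight, dye loaded 0.5 h 37 °C, 0.5 h room temperature | Measured by: Kinetic Fluo-4 NW fluorescence of intracellular calcium | Control set: Positive and negative controls per plate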
MrgX1 antag = human MrgX1 receptor antagonism, primary screen; Q96LB2; MRGX1-HEK293 calcium flux, Fluo-4, BAM8-22 antagonism; stronger effect = lower value; B-score at 10 µM; hit rate 1.3% among 310,000; AID 588676;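 active = calcium-response B-score plate-corrected more than 3 library SD below zero, starting fluorescence within 5 deviations, no agonist response on first addition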;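 also: peak minus trough fluorescence over baseline after final BAM8-22 challenge near maximal dose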
MrgX1 allo act = allosterically activates human MrgX1 receptor signaling | MrgX1-HEK293, Fluo-4 calcium flux, FDSS; stronger effect = higher value | AID 588675 | hit rate 0.63% among 310,000 | B-score at 10 µM | Q96LB2;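 active = plate-corrected calcium response at least 3 library SD above typical, normal starting fluorescence, not activating the receptor alone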;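 also: compound read alongside a low EC10 to EC30 dose of BAM8-22 agonist; peak minus trough fluorescence over baseline measured at the second addition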
RGS4 pot = potentiators or activators of RGS4; hit rate 0.92% among 310,000; B-score at 10 µM; HEK293 M3R/inducible RGS4, carbachol calcium flux Fluo4; stronger effect = lower value; AID 463111;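 active = B-score of the integrated calcium signal more than 4 SD below the library mean, with starting fluorescence not abnormally high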;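 also: negative B-score means reduced calcium response which marks RGS4 activation or potentiation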
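Test system: HEK293 cells with stable M3R and inducible RGS4; also added: carbachol at ECmax as muscarinic agonist stimulus; schedule: dye loading 30 min 37 °C, buffer rest 30 min RT; technique: kinetic calcium fluorescence imaging with Fluo4-AM dye, 2 µM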
RGS4 block = human RGS4 inhibition. AID 463165. hit rate 0.45% among 310,000. HEK293 M3R/RGS4 inducible, Fluo-4 calcium flux; stronger effect = higher value; triggered by carbachol at its EC20. B-score at 10 µM;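 active = B-score, a plate-corrected calcium signal, over three deviations above library mean, with baseline fluorescence within five deviations of library mean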;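 also: RGS4 expression induced by doxycycline in cells with stable M3 receptor; B-score is computed from the integrated fluorescence ratio over baseline after carbachol; higher B-score means a larger calcium signal and so more RGS4 inhibition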
Target sequence (P49798 whole entry, looked up): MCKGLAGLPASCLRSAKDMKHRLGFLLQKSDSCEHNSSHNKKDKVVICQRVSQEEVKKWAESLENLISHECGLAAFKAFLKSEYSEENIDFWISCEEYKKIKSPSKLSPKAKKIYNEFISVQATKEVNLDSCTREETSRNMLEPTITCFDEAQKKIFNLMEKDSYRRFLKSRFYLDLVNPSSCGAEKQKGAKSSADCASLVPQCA
MrgX1 ant reconf = confirmation of human MrgX1 receptor antagonists. MrgX1-HEK293, BAM8-22 calcium flux, Fluo-4; stronger effect = lower value. remaining BAM8-22 calcium response % of control (stronger effect = lower value), % at 10 µM. AID 602420. shares compounds with MrgX1 antag. hit rate 19% among 2,300;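 active = remaining agonist calcium response no higher than 100% minus 3 SD of agonist-only control wells, with starting fluorescence near control levels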;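 also: agonist BAM8-22 given at a near maximal EC90 to ECmax level; peak minus minimum fluorescence divided by baseline after agonist addition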
HEK293 Ca flux = activity in parental HEK293 cells lacking MrgX1. shares compounds with MrgX1 antag. Fluo-4 calcium fluorescence, FDSS. fluorescence ratio F(max-min)/F0 at 10 µM. hit rate 2% among 4,000. AID 624111;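 active = duplicate-averaged calcium fluorescence ratio at least three times the standard deviation of buffer wells, a nonspecific response in parental cells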
HEK293 Ca counter = counter-screen for MrgX1 allosteric activators: effect in parental HEK293 cells; shares compounds with MrgX1 antag; parental HEK293 calcium flux, Fluo-4 fluorescence ratio; stronger effect = higher value; fluorescence ratio F(max-min)/F0 at 10 µM; hit rate 0.4% among 4,000;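 active = calcium fluorescence ratio, averaged over duplicates, at least 3 SD of the buffer-well ratio, meaning a nonspecific response in receptor-free cells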;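 also: untransfected parental HEK293 lacking MrgX1 used as counterscreen for MrgX1 allosteric activators; fluorescence change taken during the second addition on a kinetic imager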
HEK293 Ca cntr2 = counter-screen for MrgX1 activators: effect in parental HEK293 cells. shares compounds with MrgX1 antag. Fluo-4 calcium fluorescence (FDSS); stronger effect = higher value. hit rate 8.7% among 4,000. fluorescence ratio F(max-min)/F0 at 10 µM. AID 624115;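 active = calcium fluorescence ratio at least three times the spread of buffer wells, meaning a non-specific response in parental cells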
The depositor's hits bear a star; i = inactive; · = no result shown. A selection: hits, their analogues and other compounds. The true share with any hit is near 3.5%.

SMILES	MrgX1 ag	MrgX1 antag	MrgX1 allo act	RGS4 pot	RGS4 block	MrgX1 ant reconf	HEK293 Ca flux	HEK293 Ca counter	HEK293 Ca cntr2
CCOc1ccccc1N(CC(=O)Nc1cccc2ccccc12)S(C)(=O)=O	i	i	i	i	i	·	·	·	·
CN(C(=O)c1ccc2c(c1)SC1=NS(=O)(=O)CCN12)C(c1ccccc1)c1ccccc1	i	i	i	i	i	·	·	·	·
Cc1ccc(C(=O)N2CCOCC2)c(F)c1F	i	i	i	i	i	·	·	·	·
[O-]C1=N/[N+](=C/c2ccccc2Cl)CC1	i	i	i	i	i	·	·	·	·
Cc1ccc2c(Cl)c(C(=O)NCC3CCCO3)sc2c1 (configuration not stated)	i	-4.56*	i	i	i	i	i	i	i
CCc1ccc(OCc2cccc(C(=O)N/N=C\c3cnn(C)c3C)c2)cc1	·	·	·	i	i	·	·	·	·
CN1CCN(CCCC(=O)c2ccc(F)cc2)CC1	i	i	i	i	i	·	·	·	·
CC(=O)Nc1cccc(-c2nc3ccccc3[nH]2)c1	i	i	i	i	i	·	·	·	·
COc1ccc(C(=O)N2CCNC(=O)C2CC(=O)Nc2cc(Cl)ccc2OC)cc1 (configuration not stated)	i	i	i	i	i	·	·	·	·
O=C(CNC1CCCCC1)Nc1cccc(C(F)(F)F)c1	i	i	i	i	i	·	·	·	·
COc1cccc(C(c2sc3ncnn3c2O)N2CCN(C(=O)c3ccco3)CC2)c1 (configuration not stated)	i	i	i	i	i	·	·	·	·
C[N+]1=C(/C=C/Nc2ccccc2Cl)C(C)(C)c2ccccc21	i	i	i	i	i	·	·	·	·
CC(C)CC(c1nnnn1CC1CCCO1)N1CCN(Cc2ccc3c(c2)OCO3)CC1 (configuration not stated)	i	-4.99*	i	i	i	i	i	i	i
COc1cccc(C2NC(=O)NC(C)=C2C(=O)OCC2CCCCC2)c1 (configuration not stated)	i	i	i	i	i	·	·	·	·
Cc1ccc(Nc2nnc(SCC(=O)Nc3cccnc3Cl)s2)cc1C	i	i	i	i	i	·	·	·	·
O=[N+]([O-])c1ccc(Oc2ccc(S(=O)(=O)Nc3ccccc3)cc2)cc1	i	i	i	i	i	·	·	·	·
Cc1ccc2nc(-c3ccc(NC(=O)CSc4ccccc4)cc3)[nH]c2c1	i	-5.26*	i	i	i	i	i	i	i
O=C(NCc1cccs1)c1ccccc1F	i	-6.2*	i	i	i	i	i	i	i
COc1ccc(NS(=O)(=O)c2ccc3c(c2)N(C(C)=O)CC(C)S3)c(OC)c1 (configuration not stated)	i	i	i	i	i	·	·	·	·
Cc1ccc(C2c3c(-c4ccccc4O)n[nH]c3C(=O)N2Cc2ccncc2)cc1 (configuration not stated)	i	i	i	i	i	·	·	·	·
COc1cc(/C=C2\SC(=S)N(NS(=O)(=O)c3ccc(C)cc3)C2=O)cc(OC)c1OC	i	i	i	i	i	·	·	·	·
COc1cccc(-c2nc(NC3CCCC3)c3ccccc3n2)c1O	i	-5.07*	i	i	i	74.0%*	i	i	i
CC(=O)c1ccc(-c2ccc(C(=O)NCC(c3ccc(F)cc3)N3CCOCC3)o2)cc1 (configuration not stated)	i	-7.97*	i	i	i	60.4%*	i	i	i
Cc1cc(C(=O)COC(=O)c2ccc3c(c2)NC(=O)CS3)c(C)n1CC1CCCO1 (configuration not stated)	i	-5.91*	i	i	i	i	i	i	i
O=C(NCC1CC1(Cl)Cl)Nc1ccc(Cl)c(Cl)c1 (configuration not stated)	i	-5.51*	i	i	i	i	i	i	i
SMILES	MrgX1 ag	MrgX1 antag	MrgX1 allo act	RGS4 pot	RGS4 block	MrgX1 ant reconf	HEK293 Ca flux	HEK293 Ca counter	HEK293 Ca cntr2
COc1ccc(CN2CCNC(=O)C2CC(=O)N(C)Cc2nc(C)cs2)c(OC)c1 (configuration not stated)	i	i	i	i	i	·	·	·	·
O=C(NCc1ccco1)c1cc(-c2ccccc2)nc2ccccc12	i	-5.31*	i	i	i	i	i	i	i
CC(C)(C)N1C(=O)c2ccccc2NC(=O)N1Cc1ccccc1	i	i	i	i	i	·	·	·	·
CCOCCn1c(CCCO)nc2ccccc21	i	-11*	i	i	i	i	i	i	i
O=Nc1ccc(NOC(=O)c2ccccc2)cc1	i	i	i	i	i	·	·	·	·
CCn1nc(C)c(Br)c1-c1nc(-c2cccc(C)c2)no1	i	i	i	i	i	·	·	·	·
Cc1ccc(N2C(=O)N(CC(=O)Nc3ccc(C)c(C)c3)C(=O)C2C)cc1 (configuration not stated)	i	i	i	i	i	·	·	·	·
C/C(=N\NC(=O)c1ccco1)c1ccc(NC(=O)C(F)(F)F)cc1	·	·	·	i	i	·	·	·	·
OCCC1CN(C/C=C/c2ccco2)CCN1Cc1ccccc1 (configuration not stated)	i	-5.16*	i	i	i	i	i	i	i
COCCNC(=O)C1CC2Cn3c(nc4cc5ccccc5cc43)C2N1C (configuration not stated)	i	-5.26*	i	i	i	i	i	i	i
Nc1nc(/C=C/c2ccc(F)cc2)nc(-c2ccccc2O)n1	i	-6.78*	i	i	i	83.7%*	i	i	i
CC(=O)Nc1ccc(Sc2ncccc2C(=O)Nc2ccc(OC(F)(F)F)cc2)cn1	i	-10*	i	i	i	i	i	i	i
Cn1c(N)c(S(=O)(=O)N2CCN(c3ccccc3Cl)CC2)c(=O)n(C)c1=O	i	i	i	i	i	·	·	·	·
C#CCOCCOCCOCCNc1nc(N2CCN(C(=O)CCCCCCCCCCNC(=O)[C@@H](CCC(=O)O)n3cc(CCCCCN)nn3)CC2)nc(N2CCN(C(=O)CCCCCCCCCCNC(=O)[C@H]([C@@H](C)CC)n3cc(CCCCCN)nn3)CC2)n1	i	i	i	·	·	·	·	·	·
O=C(CN1C(=O)NC2(CCCc3ccccc32)C1=O)N1CCc2ccccc2C1 (configuration not stated)	i	-9.25*	i	i	i	85.2%*	i	i	i
c1ccc(COc2ccc(OCCn3cncn3)cc2)cc1	i	-5.95*	i	i	i	i	i	i	i
Cc1cc(-c2nnc3n2CCCCC3)c(C)n1-c1ccccc1	i	-4.68*	i	i	i	i	i	i	i

Compound activity as filed in PubChem BioAssay.
